Square brackets hold non-standard residues; d marks the D form. Peptide text beside a SMILES is read from it. ξ: configuration not given here. ξOrn = NCCCC(N)C(=O)O
Assays:
[1] = Displacement of 125I-[Tyr3]-NT from HA-tagged human NTS1 R212E mutant receptor expressed in HEK293 cell membranes after 30 mins by gamma counting analysis
Method in brief: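 Membranes from HEK293 cells transfected with human HA-tagged NTS1-R212E (10 μg DNA, PEI), prepared fresh 48 h post-transfection. 50 μg membrane incubated with 130 pM 125I-[Tyr3]-NT in 50 mM Tris-HCl pH 7.5, 0.2% BSA with competitor 10^-11 to 10^-5 M, 30 min at 25 °C. Nonspecific binding defined with 10^-5 M NT[8-13]. Filtration, γ-counting. IC50 converted to Ki via Cheng−Prusoff; at least three experiments.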

[2] = target: T1, Neurotensin receptor type 2 (Homo sapiens, UniProt O95665); assay: Displacement of 125I-[Tyr3]-NT from human NTS2 receptor
T1 sequence (O95665 whole entry): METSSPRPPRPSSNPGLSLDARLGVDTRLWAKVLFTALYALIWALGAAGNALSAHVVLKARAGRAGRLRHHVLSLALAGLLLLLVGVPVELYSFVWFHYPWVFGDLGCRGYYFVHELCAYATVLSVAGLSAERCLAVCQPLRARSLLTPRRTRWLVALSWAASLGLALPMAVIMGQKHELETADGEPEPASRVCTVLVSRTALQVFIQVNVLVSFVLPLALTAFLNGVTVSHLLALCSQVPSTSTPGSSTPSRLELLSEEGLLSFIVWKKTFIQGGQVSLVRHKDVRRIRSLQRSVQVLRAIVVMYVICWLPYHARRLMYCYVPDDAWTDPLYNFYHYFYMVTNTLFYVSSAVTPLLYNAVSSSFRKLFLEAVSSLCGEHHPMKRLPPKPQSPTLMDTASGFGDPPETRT
Method in brief: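 Fresh membranes from 1321N1 cells stably expressing hNTS2 (DMEM, 10% FBS, G418). 50 μg membrane incubated with 255 pM 125I-[Tyr3]-NT in 50 mM Tris-HCl pH 7.5, 0.2% BSA with competitor 10^-11 to 10^-5 M, 30 min at 25 °C. Nonspecific binding defined with 10^-5 M NT[8-13]. Filtration, γ-counting. IC50 converted to Ki via Cheng−Prusoff; mean of at least three experiments.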

[3] = target: Neurotensin receptor type 1 (Homo sapiens, UniProt P30989); assay: Displacement of 125I-[Tyr3]-NT from human NTS1 receptor expressed in CHOK1 cell membranes after 30 mins by gamma counting analysis
Neurotensin receptor type 1, sequence (P30989 whole entry): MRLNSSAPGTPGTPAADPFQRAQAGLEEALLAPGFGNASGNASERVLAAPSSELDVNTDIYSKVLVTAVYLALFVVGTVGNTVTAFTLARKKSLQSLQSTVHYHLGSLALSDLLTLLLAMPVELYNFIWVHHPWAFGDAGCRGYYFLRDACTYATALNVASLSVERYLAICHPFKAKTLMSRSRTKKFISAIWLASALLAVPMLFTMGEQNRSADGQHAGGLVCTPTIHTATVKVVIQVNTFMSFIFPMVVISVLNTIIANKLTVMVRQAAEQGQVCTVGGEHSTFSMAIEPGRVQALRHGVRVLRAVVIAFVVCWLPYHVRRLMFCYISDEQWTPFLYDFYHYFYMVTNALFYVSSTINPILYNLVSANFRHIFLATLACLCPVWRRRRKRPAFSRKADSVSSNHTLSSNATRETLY

[4] = target: T1, Neurotensin receptor type 2; assay: Displacement of 125I-[Tyr3]-NT from human NTS2 receptor expressed in human 1321N1 cell membranes after 30 mins by gamma counting analysis
Method in brief: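 Fresh membranes from 1321N1 cells stably expressing hNTS2 (DMEM, 10% FBS, G418). Nonspecific binding defined with 10^-5 M NT[8-13]. Filtration, γ-counting. IC50 converted to Ki via Cheng−Prusoff; mean of at least three experiments.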

Homo sapiens [5] = species: Homo sapiens; assay: Selectivity ratio of Ki for human NTS1 receptor expressed in CHOK1 cell membranes to Ki for HA-tagged human NTS1 R212E mutant receptor expressed in HEK293 cell membranes; format: cell-based
Method in brief: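 Ki was taken on two receptors. WT: 15 μg CHO-K1 hNTS1 membrane with 45 pM 125I-[Tyr3]-NT. R212E: HEK293 cells transfected by PEI with HA-tagged hNTS1-R212E, membranes made 48 h later; 50 μg membrane with 130 pM tracer. Both ran in Tris-HCl pH7.5 with 0.2% BSA, 30 min at 25 °C, with filtration and γ-counting. IC50 was converted to Ki by Cheng–Prusoff, and the ratio taken as WT Ki over mutant Ki.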

Homo sapiens [6] = species: Homo sapiens; assay: Selectivity ratio of Ki for human NTS1 receptor expressed in CHOK1 cell membrane to Ki for human NTS2 receptor expressed in human 1321N1 cell membranes; format: cell-based

Row | Molecule | Ki [1] | Ki [2] | Ki [3] | Ki [4] | Ratio Ki (Homo sapiens [5]) | Ratio Ki (Homo sapiens [6])
1 | CC[C@H](C)[C@H](NC(=O)[C@H](Cc1ccc(O)cc1)NC(=O)[C@@H]1CCCN1C(=O)[C@H](CCCNC(=N)N)NC(=O)[C@@H](N)CCCNC(=N)N)C(=O)N[C@@H](CC(C)C)C(=O)O | 4.69 nM | – | – | – | – | –
2 | CC[C@H](C)[C@H](NC(=O)[C@H](Cc1ccc(O)cc1)NC(=O)[C@@H]1CCCN1C(=O)[C@H](CCCCN)NC(=O)[C@@H](N)CCCCN)C(=O)N[C@@H](CC(C)C)C(=O)O | – | 0.95 nM | – | – | – | –
3 | CC[C@H](C)[C@H](NC(=O)C(CCCN)NC(=O)[C@@H]1CCCN1C(=O)[C@H](CCCCN)NC(=O)[C@@H](N)CCCCN)C(=O)N[C@@H](CC(C)C)C(=O)O (stereo partly drawn) (H-KKP[ξOrn]IL-OH) | – | – | > 10000 nM | 619 nM | – | –
4 | H-KKPEIL-OH | > 10000 nM | – | > 10000 nM | 1600 nM | – | –
5 | H-KKPDIL-OH | > 10000 nM | – | > 10000 nM | 4200 nM | – | –
6 | H-KKPKIL-OH | 199 nM | – | 5700 nM | 262 nM | 28.6 | 21.8
7 | H-KKPHIL-OH | – | – | 456 nM | 474 nM | – | 0.96
8 | CC[C@H](C)[C@H](NC(=O)[C@H](CCCCN)NC(=O)[C@@H]1CCCN1C(=O)[C@H](CCCCN)NC(=O)[C@@H](N)CCCCN)C(=O)N[C@@H](C[Si](C)(C)C)C(=O)O | 127 nM | – | 663 nM | – | – | –
9 | CC[C@H](C)[C@H](NC(=O)[C@H](CCCCN)NC(=O)[C@@H]1CCCN1C(=O)[C@H](CCCCN)NC(=O)[C@@H](N)CCCCN)C(=O)N[C@H](C[Si](C)(C)C)C(=O)O | – | – | – | 67 nM | 5.22 | 9.9
